Sampled rows, rich in hits. Any-hit rate of the full collection: about 2.7%.
ARFGAP1 inhibitor: inhibitors of rat ARFGAP1 GAP activity, primary screen, biochemical, fluorescence polarization, GDP tracer; inhibition, % at 16.5 µM; ADP-ribosylation factor GTPase-activating protein 1 (Rattus norvegicus), Q62848; Arfgap1-stimulated ARF1 GTP hydrolysis, GDP FP detection; actives 0.26% (n = 360,000);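 active = inhibition above a per-plate limit, mean inhibition of low control wells plus 3 SD, cut at about 25% in these data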;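 also: 0% = DMSO wells with enzyme and 100% = wells lacking Arfgap1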
Target sequence (Q62848 1-136 limits assumed): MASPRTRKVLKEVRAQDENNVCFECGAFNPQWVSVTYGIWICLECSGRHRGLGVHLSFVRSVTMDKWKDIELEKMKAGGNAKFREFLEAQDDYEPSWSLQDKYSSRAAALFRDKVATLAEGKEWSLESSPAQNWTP
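System: truncated rat Arfgap1 GAP domain / Benchmarks: high control wells lacking Arfgap1, low control full reaction with DMSO / Times: compound-enzyme preincubation 20 min, reaction 120 min, detection 60 min, 25 °C / Repeats: one replicate per compound / Also added: human ARF1(Δ1-17)-GTP substrate / Measured by: Tracer-displacement fluorescence polarization with EDTA stop, 620/688 nm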
pPAFAH inh: pPAFAH enzyme inhibitors, primary screen, biochemical, fluorescence polarization, human; Platelet-activating factor acetylhydrolase (Homo sapiens), Q13093; recombinant pPAFAH, FP-rhodamine probe fluorescence polarization; inhibition, % at 3.39 µM; actives 1.5% (n = 330,000);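 active = inhibition above the mean inhibition across the screen plus 3 SD, cut at about 25% in these data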;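 also: inhibitors block binding of the rhodamine activity-based probe so polarization drops; 0% = enzyme with DMSO and 100% = wells lacking pPAFAH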
PAFAH1B2 FP inh: PAFAH1B2 enzyme inhibitors, primary screen, biochemical, fluorescence polarization, human. Platelet-activating factor acetylhydrolase IB subunit alpha2 (Homo sapiens), P68402. inhibition, % at 3.39 µM. actives 1.2% (n = 340,000). recombinant PAFAH1B2, FP-rhodamine activity probe. AID 492953, 2010;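 active = inhibition above the mean of all tested compounds plus 3 SD, cut at about 24% in these data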;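 also: 0% = enzyme with DMSO and 100% = wells lacking PAFAH1B2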
Target sequence (P68402 whole entry, looked up): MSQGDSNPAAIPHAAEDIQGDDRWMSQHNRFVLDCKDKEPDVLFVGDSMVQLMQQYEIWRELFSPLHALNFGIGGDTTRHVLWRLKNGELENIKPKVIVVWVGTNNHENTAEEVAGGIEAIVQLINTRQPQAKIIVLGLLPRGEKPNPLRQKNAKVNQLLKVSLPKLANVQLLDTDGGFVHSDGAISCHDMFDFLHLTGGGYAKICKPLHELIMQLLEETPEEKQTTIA
PAFAH1B3 FP inh: PAFAH1B3 enzyme inhibitors, primary screen, biochemical, fluorescence polarization, human. AID 492972, 2010. inhibition, % at 3.39 µM. actives 0.28% (n = 340,000). Platelet-activating factor acetylhydrolase IB subunit alpha1 (Homo sapiens), Q15102. recombinant PAFAH1B3, FP-rhodamine probe;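 active = inhibition above the screen-wide average of all tested compounds plus 3 SD, cut at about 25% in these data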;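 also: 0% = enzyme with DMSO only and 100% = wells lacking PAFAH1B3 protein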
Target sequence (Q15102 whole entry, looked up): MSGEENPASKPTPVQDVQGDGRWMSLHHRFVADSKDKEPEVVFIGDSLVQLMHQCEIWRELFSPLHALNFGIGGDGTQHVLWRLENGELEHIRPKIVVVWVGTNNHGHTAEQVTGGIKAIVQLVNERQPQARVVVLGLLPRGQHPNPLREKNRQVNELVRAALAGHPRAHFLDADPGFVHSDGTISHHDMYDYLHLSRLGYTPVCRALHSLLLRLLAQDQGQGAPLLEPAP
PAFAH2 inh: PAFAH2 enzyme inhibitors, primary screen, biochemical, fluorescence polarization, human; Platelet-activating factor acetylhydrolase 2, cytoplasmic (Homo sapiens), Q99487; recombinant PAFAH2, FP-rhodamine activity probe; inhibition, % at 3.39 µM; actives 0.99% (n = 340,000);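 active = inhibition above the mean over all tested compounds plus 3 SD, cut at about 30% in these data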;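 also: inhibitors block probe labeling of enzyme so polarization drops; 0% = enzyme with DMSO and 100% = wells lacking PAFAH2 protein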
ASAP1 GAP inh: inhibitors of human ASAP1 ArfGAP activity, primary screen, biochemical, fluorescence polarization. ASAP1-stimulated ARF1 GTP hydrolysis, GDP FP detection. Arf-GAP with SH3 domain, ANK repeat and PH domain-containing protein 1 (Homo sapiens), …. actives 0.19% (n = 360,000). inhibition, % at 16.5 µM. AID 624377, 2012; in the data active = inhibition above about 25%;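 also: 0% = vehicle with enzyme and substrate and 100% = no enzyme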
The depositor's hits bear a star; · = no result shown.

SMILES	ARFGAP1 inhibitor	pPAFAH inh	PAFAH1B2 FP inh	PAFAH1B3 FP inh	PAFAH2 inh	ASAP1 GAP inh
Cc1c(C(=O)N/N=C/c2ccccc2)sc(=S)n1C	25.8*	1.4	4.6	10.2	0.4	-0.8
CC(=O)NCc1ccc(C(=O)COC(=O)COc2ccccc2)s1	-9.6	15.0	-1.6	10.5	0.5	-5.8
COc1ccc(NC(=O)C2(C)CCN2Cc2ccc(OC(F)(F)F)cc2)cc1OC (stereo not drawn)	1.2	·	·	·	·	9.9
C[n+]1c(-c2ccccc2)cc2c(=Cc3ccc([N+](=O)[O-])cc3)c3ccccc3n21	9.9	·	6.5	39.0*	81.4*	1.7
CCOC(=O)C1=C(CSc2nc3c(cc2C#N)CN(C)CC3)OC(N)=C(C#N)C1c1ccncc1 (stereo not drawn)	9.7	23.2	10.8	12.6	25.4	10.4
O=C(COC(=O)Cc1ccc(Br)cc1)NC1CCCCCC1	4.6	26.8*	27.3*	13.0	9.0	-4.5
O=C(Nc1nc(-c2cccs2)c(-c2ccccc2)s1)c1ccco1	34.1*	5.1	0.2	-0.9	-5.1	15.0
CC(C)[C@H](NC(=O)C1CC1)C(=O)N1CCC[C@H]1C(=O)NCc1ccccc1	-3.9	·	·	·	·	-2.4
Cc1nc(SCCC(=O)O)c2cc(-c3ccccc3)sc2n1	8.4	1.8	49.8*	-2.7	-2.1	-15.3
CC1SC(=S)N(c2ccc(N(C)C)cc2)C1=O (stereo not drawn)	-11.9	29.3*	1.4	10.5	-3.5	-3.2
C[C@@H]1CN([C@@H](C)CO)C(=O)CCCn2cc(nn2)CO[C@H]1CN(C)S(=O)(=O)c1cccc(C#N)c1	7.4	·	·	·	·	-0.6
NC(=S)NN=C1CCCCCCCCCC1	5.5	·	27.5*	2.7	7.2	-14.9
COc1ccccc1C(=O)O/N=C1/CCCc2c1ccc(OC)c2[N+](=O)[O-]	-9.8	1.9	-2.0	8.8	10.4	-15.1
CC(/C=C1\SC(=S)N(NS(=O)(=O)c2ccc(C)cc2)C1=O)=C\c1ccccc1	-26.1	13.8	28.3*	4.2	4.4	-14.4
C=CCn1c(C)cc(-c2csc(NCC)n2)c1C	15.2	-7.3	2.8	4.0	13.6	13.1
CCc1cc(-c2n[nH]c(C)c2Oc2ccc(C(C)C)cc2)c(O)cc1O	22.9	31.0*	5.5	13.4	7.1	0.0
CCC(=O)NCc1c(C)c(C)n(Cc2ccccc2)c1-n1cccc1	1.9	5.4	27.6*	-1.4	5.0	0.5
CCN(CC)CCCNC(=O)c1ccc(S(=O)(=O)Nc2ccc(C)c(C)c2)cc1	6.3	13.5	6.6	-5.1	-5.1	-5.9
CCOC(=O)C1=C(C(=O)OCC)C2N(Cc3ccc(C#N)cc3)c3ccccc3[C@@]23C[C@@H](C(=O)OC)N(S(=O)(=O)c2ccc(C#N)cc2)C3=N1 (stereo partly drawn)	6.5	·	·	·	·	2.8
Cc1[nH]n(-c2ncc(-c3ccccc3)s2)c(=O)c1C(c1ccc(Cl)cc1)C(C#N)C#N (stereo not drawn)	3.3	27.1*	7.6	14.4	29.3	-0.2
O=C(N/N=C/c1cc2c(c([N+](=O)[O-])c1)OCO2)c1ccncc1	6.5	4.1	-1.3	8.4	-2.1	-3.6
COC(=O)c1ccc2nc(-c3cccc(Br)c3)c(Cc3ccsc3)n2c1	-7.0	·	·	·	·	0.6
Cc1nn(-c2ccccc2)c(Cl)c1/C=C1\SC(=S)N(CCCCCC(=O)O)C1=O	-14.2	27.9*	3.5	12.1	7.4	-2.1
COc1ccc(OCCCC(=O)OCC(=O)Nc2ccc(Cl)cn2)cc1	6.8	26.4*	1.6	5.0	9.3	1.3
CCCCOc1ccc(S(=O)(=O)NC(=O)NCc2ccc(OCCC)cc2)cc1	-4.0	7.9	41.8*	3.2	5.1	-14.3
SMILES	ARFGAP1 inhibitor	pPAFAH inh	PAFAH1B2 FP inh	PAFAH1B3 FP inh	PAFAH2 inh	ASAP1 GAP inh
COC(=O)[C@H]1C[C@H](OC(=O)Nc2c(C)noc2C)[C@@]2(O)CN(S(=O)(=O)c3ccc(C)cc3)CC2[C@H]1C(=O)OC (stereo partly drawn)	16.0	·	·	·	·	-11.2
C/C(=N\O)C1/C(=N/O)CC2C1C2(C)C (stereo not drawn)	4.0	2.5	33.7*	-2.9	8.6	-3.5
O=C(O)c1cccc(S(=O)(=O)Nc2cc(Cl)ccc2Cl)c1	0.6	6.3	24.2*	8.3	1.1	-9.6
O=c1[nH]cnc2nn(C3OC(CO)C(O)C3O)nc12 (stereo not drawn)	6.3	·	·	·	·	6.3
O=C(CSCc1ccc(Br)cc1)N1CCCC1	-12.4	6.2	28.9*	7.3	8.4	-2.9
COc1ccc(NS(=O)(=O)c2cccc(C(=O)NCC(c3ccc(OC)cc3)N3CCOCC3)c2)cc1 (stereo not drawn)	-9.5	32.0*	-0.6	6.4	-3.1	-4.1
CCN(CC)CCNC(=O)c1ccc(NC(=O)c2cn(-c3ccc(F)cc3)nc2-c2cccc(OC)c2)cc1	9.0	-13.6	-2.9	-1.2	-14.2	11.9
O=S(=O)(NCc1ccccc1)NCc1ccccc1	-10.0	4.8	1.3	6.0	7.9	-4.1
Cn1ccc2c(-c3cccc(C=O)c3)cc3c(c21)C1CCC3O1 (stereo not drawn)	3.4	·	·	·	·	6.3
CCCC[C@@H]1CCCO[C@@](C(=O)NCc2ccccn2)(C(F)(F)F)C1	12.4	1.7	0.5	-3.9	-1.0	12.4
CN1C(=O)/C(=C/c2cccc(Cl)c2)Sc2ccc(C(=O)N3CCOCC3)cc21	3.4	28.0*	5.8	-4.0	3.1	0.8
CCN(CC)S(=O)(=O)c1ccc(/C=C/C(=O)OCC(=O)NCc2ccco2)cc1	-4.6	30.0*	8.7	-5.8	74.8*	1.4
Cc1cccc(N=C2NC(=O)/C(=C/c3cccn3C)S2)c1C	-1.0	32.4*	3.3	7.8	9.6	2.9
O=C(NCc1ccncc1)Nc1ccccc1	-4.5	-0.8	-1.0	5.6	7.7	9.4
CCOC(=O)/C(=N/Nc1ccc(C)cc1)S(=O)(=O)c1ccc(Cl)cc1	1.8	8.1	2.9	3.7	-1.9	5.9
